Measured values: ChEMBL document CHEMBL2062466, “Synthesis, DNA binding and antileishmanial activity of low molecular weight bis-arylimidamides” (Eur J Med Chem, 2012)
pIC50: −log10 of the molar value.

Assays:
[1] = test system: Leishmania amazonensis; assay: Antileishmanial activity against intracellular Leishmania amazonensis; type: functional, organism-based
[2] = test system: L6; assay: Cytotoxicity against rat L6 cells; type: cell-based
[3] = test system: Nucleic Acid; assay: Binding affinity to poly(dA-dT)n DNA assessed as increase in melting temperature at 0.3 mol compound per mole of DNA by spectrophotometry; type: nucleic-acid assay
Method in brief: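 Thermal melting monitored by UV absorbance in 1 cm quartz cuvettes, heated at 0.5 °C/min under thermistor control. CAC 10 buffer: cacodylic acid 10 mM, EDTA 1 mM, NaCl 100 mM, pH 7.0. DNA concentration set from absorbance at 260 nm. Complex at 0.3 mol compound per mol DNA, with DNA alone as control. ΔTm taken from the peak of first-derivative (dA/dT) curves.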

[4] = test system: Leishmania donovani; assay: Antileishmanial activity against intracellular Leishmania donovani; type: functional, organism-based
[5] = Selectivity index, ratio of IC50 for rat L6 cells to IC50 for intracellular Leishmania donovani; type: toxicity, cell-based
[6] = test system: Mus musculus; assay: Toxicity in uninfected mouse assessed as induction of severe tremors at 30 mg/kg, ip measured 10 mins post dose; type: organism-based; design: dose 30 mg/kg, route intraperitoneal; settings: in vivo
[7] = test system: Mus musculus; assay: Toxicity in uninfected mouse assessed as induction of severe tremors at 10 mg/kg, ip measured 40 mins post dose; type: organism-based; design: dose 10 mg/kg, route intraperitoneal; settings: in vivo

Row | SMILES | pIC50 [1] | pIC50 [2] | ΔTm [3] [°C] | pIC50 [4] | Selectivity Index [5] | Activity [6] | Activity [7]
1 | N=C(Nc1ccc(Cc2ccc(NC(=N)c3ccccn3)cc2)cc1)c1ccccn1 | < 5.00 | 4.03 | 2.1 |  |  |  | 
2 | Cl.Cl.N=C(Nc1ccc(-c2ccc(NC(=N)c3ccccn3)cc2)cc1)c1ccccn1 | 6.12 | 4.33 | 6 | 7.10 | 594 | Toxic | Toxic
3 | N=C(Nc1ccc(COCc2ccc(NC(=N)c3ccccn3)cc2)cc1)c1ccccn1 | 5.96 | 4.67 | 4 |  |  |  | 
4 | N=C(Nc1ccc(NC(=N)c2ncccn2)cc1)c1ncccn1 |  | < 3.68 | 0 |  |  |  | 
5 | Cl.Cl.N=C(Nc1ccc(Oc2ccc(NC(=N)c3ccccn3)cc2)cc1)c1ccccn1 | 6.17 | 5.30 | 5.2 | 7.55 | 178 | Toxic | 
6 | N=C(Nc1ccc(NC(=N)c2ccccn2)cc1)c1ccccn1 | < 5.00 | < 3.67 | 0 |  |  |  | 
7 | CC(C)Oc1cc(NC(=N)c2ccccn2)ccc1-c1ccc(NC(=N)c2ccccn2)cc1OC(C)C.Cl.Cl | 6.85 | 4.64 | 0.1 | 7.60 | 916 | Toxic | 
8 | CC(C)Oc1cc(NC(=N)c2ccccn2)ccc1-c1ccc(-c2ccc(NC(=N)c3ccccn3)cc2OC(C)C)o1 |  | 5.52 | 6 |  |  |  | 
9 | N=C(Nc1ccccn1)c1ccc(C(=N)Nc2ccccn2)cc1 | 5.29 | < 3.69 | 0.5 |  |  |  | 
